How the values were obtained:
Homo sapiens [1] = species on record: Homo sapiens; assay: (§1) Intracellular of AZT-TP concentrations in LAI/HIV-1 infected PMBCs was determined at a conc of 10 uM); type: functional, organism-based
How it was run: (§2)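 PHA-stimulated, LAI/HIV-1-infected PBMCs (donor 2) at 10^6 cells/mL, triplicate, given 10 µM compound ± 50 µM thymidine for 18 h at 37 °C. Cells washed, extracted in 60% methanol overnight at −20 °C, dried and reconstituted. AZT-TP quantified by inhibition of recombinant HIV-1 RT (poly(rA)-oligo(dT), 3H-TTP, 2 h at 37 °C) relative to AZT-TP standards; pmol/10^6 cells.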

Homo sapiens [2] = species on record: Homo sapiens; assay: as §1; type: functional, organism-based; how it was run: as §2; remark: listed apart in the source
Homo sapiens [3] = species on record: Homo sapiens; assay: Inhibition of Phosphoramidase activity with AZT L-amino acid carbamates; type: functional; settings: concentration not given here
How it was run: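 CEM cells (1.5 × 10^8) sonicated in 1 mL 20 mM Tris-HCl, 500 mM NaCl, pH 7.5. Whole lysate incubated 45 min at 37 °C with phosphoramidate (from 10 mM water stock) and carbamate (from 10 mM DMSO stock), then stopped with methanol. AZT-MP quantified by RP-HPLC-RIA against a no-carbamate control. Mean of two experiments.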

CCRF-CEM [4] = assay: Effective concentration of required to inhibit the replication of HIV-1 BY 50% in CEM cells; type: functional, cell-based; settings: Homo sapiens
How it was run: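 PHA-stimulated CEM cells infected 3 h at 37 °C with LAI/HIV-1 (10 000 DPM RT activity/10^6 cells), then washed. Resuspended at 2.5 × 10^5 cells/mL in medium with 10 U/mL IL-2. Drugs in ddH2O added to duplicate or triplicate cultures. Held 6 days at 37 °C; supernatant p24 measured by ELISA.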

CCRF-CEM [5] = assay: Concentration required to kill 50% of CEM cells; type: functional, cell-based; settings: Homo sapiens
How it was run: (§3)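 Uninfected PHA-stimulated PBMCs or CEM cells plated at 2.5 × 10^5 cells/well with diluted drug. Incubated 6 days at 37 °C, 10% CO2. XTT/PMS added and incubated 4 h at 37 °C. Absorbance read at 450 nm, 630 nm reference.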

Homo sapiens [6] = species on record: Homo sapiens; assay: Effective concentration of required to inhibit the replication of HIV-1 BY 50% in PMBCs from donor 1; type: functional, organism-based
Homo sapiens [7] = species on record: Homo sapiens; assay: Effective concentration of required to inhibit the replication of HIV-1 BY 50% in PMBCs from donor 2; type: functional, organism-based
Homo sapiens [8] = species on record: Homo sapiens; assay: Effective concentration required to inhibit the replication of HIV-1 by 50% in PMBCs in the absence of thymidine; type: functional, organism-based
Homo sapiens [9] = species on record: Homo sapiens; assay: Effective concentration required to inhibit the replication of HIV-1 by 50% in PMBCs in the presence of thymidine; type: functional, organism-based
Homo sapiens [10] = species on record: Homo sapiens; assay: Effective concentration required to inhibit the replication of HIV-1 in activated PBMCs; type: functional, organism-based
How it was run: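 PBMCs held 2 days either resting (no PHA, no IL-2) or with 10 μg/mL PHA, then IL-2 10 U/mL. Nonadherent cells infected with LAI/HIV-1 (5000 DPM/10^6 cells) for 3 h and washed. Plated at 2.5 × 10^5 cells/mL, compounds added in triplicate, 6 days at 37 °C. Supernatant RT activity measured; proviral gag DNA by PCR normalised to IFN-β1.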

Homo sapiens [11] = species on record: Homo sapiens; assay: Effective concentration required to inhibit the replication of HIV-1 with 2 hr pretreatment of activated PBMCs; type: functional, organism-based
How it was run: (§4)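 Uninfected PHA-stimulated PBMCs (2.5 × 10^5 cells/mL) given compound in ddH2O in triplicate for 2 h at 37 °C, then LAI/HIV-1 (5000 DPM/10^6 cells) added. In parallel cultures, cells were infected 3 h first and then treated. After 6 days at 37 °C, supernatant RT activity measured.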

Homo sapiens [12] = species on record: Homo sapiens; assay: Effective concentration required to inhibit the replication of HIV-1 with no pretreatment of activated PBMCs; type: functional, organism-based; how it was run: as §4
[13] = Inhibition of AZT-MP production by cell free extracts of CEM cells; type: functional, Homo sapiens, CCRF-CEM; set-up: unit not given here
How it was run: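 CEM cells (1.5 × 10^8) sonicated in 1 mL 20 mM Tris-HCl, 500 mM NaCl, pH 7.5. Lysate incubated with phosphoramidate and carbamate, each added from 10 mM stock, for 45 min at 37 °C, then stopped with methanol. AZT-MP quantified by RP-HPLC-RIA against a no-carbamate control. Mean of two experiments.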

U1 = assay: Antiviral activity was determined in chronically infected U1 cell line with HIV-1; type: functional, cell-based; settings: Homo sapiens
How it was run: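 HIV-1 chronically infected U1 cells (1.5 × 10^5 cells/well) in RPMI 1640 with 10% FBS and 10 ng/mL TNF-α. Compound in ddH2O added to duplicate cultures. Incubated 48 h at 37 °C, 5% CO2. Supernatant p24gag measured by ELISA; XTT assay run on the remaining culture.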

Homo sapiens [14] = species on record: Homo sapiens; assay: Concentration required to kill 50% of PBMCs; type: functional, organism-based; how it was run: as §3
[15] = test system: Human immunodeficiency virus 1; assay: Concentration required to inhibit the production of proviral DNA in unactivated PBMCs

Structure (SMILES) | IC50 (CCRF-CEM [5]) [µM] | EC50 (Homo sapiens [6]) [nM] | EC50 (Homo sapiens [7]) [nM] | IC50 (Homo sapiens [14]) [µM] | also measured
COC(=O)[C@H](Cc1ccccc1)NP(=O)(O)OC[C@H]1O[C@@H](n2cc(C)c(=O)[nH]c2=O)C[C@@H]1N=[N+]=[N-] [listing 1 of 2 here] | – | – | – | – | Concentration (pM (10e6*cells)-1) (Homo sapiens [1]): 0; Concentration (pM (10e6*cells)-1) (Homo sapiens [2]): 0.01
COC(=O)[C@H](Cc1ccccc1)NC(=O)OC[C@H]1O[C@@H](n2cc(C)c(=O)[nH]c2=O)C[C@@H]1N=[N+]=[N-].COC(=O)[C@H](Cc1ccccc1)NP(=O)(O)OC[C@H]1O[C@@H](n2cc(C)c(=O)[nH]c2=O)C[C@@H]1N=[N+]=[N-] | – | – | – | – | inhibition (Homo sapiens [3]): 99.6%
COC(=O)[C@@H](Cc1c[nH]c2ccccc12)NP(=O)(O)OC[C@H]1O[C@@H](n2cc(C)c(=O)[nH]c2=O)C[C@@H]1N=[N+]=[N-].COC(=O)[C@H](Cc1c[nH]c2ccccc12)NC(=O)OC[C@H]1O[C@@H](n2cc(C)c(=O)[nH]c2=O)C[C@@H]1N=[N+]=[N-] [listing 1 of 2 here] | – | – | – | – | inhibition (Homo sapiens [3]): 60%
COC(=O)[C@H](Cc1ccccc1)NP(=O)(O)OC[C@H]1O[C@@H](n2cc(C)c(=O)[nH]c2=O)C[C@@H]1N=[N+]=[N-] [listing 2 of 2 here] | > 100 | 30000 | 15000 | > 100 | EC50 (CCRF-CEM [4]): < 1 nM; EC50 (Homo sapiens [8]): 15 µM; EC50 (Homo sapiens [9]): > 100 µM; EC50 (Homo sapiens [10]): > 100 µM; EC50 (Homo sapiens [11]): 1000 nM; EC50 (Homo sapiens [12]): 15 µM; Activity [13]: 6.3; EC50 (U1): 25 µM; IC100 [15]: >100 µM
CNC(=O)[C@H](Cc1ccccc1)NP(=O)(O)OC[C@H]1O[C@@H](n2cc(C)c(=O)[nH]c2=O)C[C@@H]1N=[N+]=[N-] | > 100 | 180 | 250 | > 100 | –
COC(=O)[C@@H](Cc1ccccc1)NP(=O)(O)OC[C@H]1O[C@@H](n2cc(C)c(=O)[nH]c2=O)C[C@@H]1N=[N+]=[N-] | > 100 | 89 | 80 | > 100 | –
CNC(=O)[C@@H](Cc1c[nH]c2ccccc12)NP(=O)(O)OC[C@H]1O[C@@H](n2cc(C)c(=O)[nH]c2=O)C[C@@H]1N=[N+]=[N-] | > 100 | 400 | 180 | > 100 | –
COC(=O)[C@@H](Cc1c[nH]c2ccccc12)NP(=O)(O)OC[C@H]1O[C@@H](n2cc(C)c(=O)[nH]c2=O)C[C@@H]1N=[N+]=[N-].COC(=O)[C@H](Cc1c[nH]c2ccccc12)NC(=O)OC[C@H]1O[C@@H](n2cc(C)c(=O)[nH]c2=O)C[C@@H]1N=[N+]=[N-] [listing 2 of 2 here] | – | – | – | – | Activity [13]: 2.56
COC(=O)[C@H](CC(C)C)NP(=O)(O)OC[C@H]1O[C@@H](n2cc(C)c(=O)[nH]c2=O)C[C@@H]1N=[N+]=[N-] | > 100 | 1300 | 1000 | > 100 | –

Source: ChEMBL document CHEMBL1134778, “Amino acid phosphoramidate monoesters of 3'-azido-3'-deoxythymidine: relationship between antiviral potency and intracellular metabolism” (J Med Chem, 2001)
